Experimental data of several laboratories.
Compare with care: the assays were run in different laboratories.
Target: Inhibitor of nuclear factor kappa-B kinase subunit epsilon (IKBKE, Homo sapiens, UniProt Q14164)
Observed: enzyme activity
One construct used (Q14164 1-716): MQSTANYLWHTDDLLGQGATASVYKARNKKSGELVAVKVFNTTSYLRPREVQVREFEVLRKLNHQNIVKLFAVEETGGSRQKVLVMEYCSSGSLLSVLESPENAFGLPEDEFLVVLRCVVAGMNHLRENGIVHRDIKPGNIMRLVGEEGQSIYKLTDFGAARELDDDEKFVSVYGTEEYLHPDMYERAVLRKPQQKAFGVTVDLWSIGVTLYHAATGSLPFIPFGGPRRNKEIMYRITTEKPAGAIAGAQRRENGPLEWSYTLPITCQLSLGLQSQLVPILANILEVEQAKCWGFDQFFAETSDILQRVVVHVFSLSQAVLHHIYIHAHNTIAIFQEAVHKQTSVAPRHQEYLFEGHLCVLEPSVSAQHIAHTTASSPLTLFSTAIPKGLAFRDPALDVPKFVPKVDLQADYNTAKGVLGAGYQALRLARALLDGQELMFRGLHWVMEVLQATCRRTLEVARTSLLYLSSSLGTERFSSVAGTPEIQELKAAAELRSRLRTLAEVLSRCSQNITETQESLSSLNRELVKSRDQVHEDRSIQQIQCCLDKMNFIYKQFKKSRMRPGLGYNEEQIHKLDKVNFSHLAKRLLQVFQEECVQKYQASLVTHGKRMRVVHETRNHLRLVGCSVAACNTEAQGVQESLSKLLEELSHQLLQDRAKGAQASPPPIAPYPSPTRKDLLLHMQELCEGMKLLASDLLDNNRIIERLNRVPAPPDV

Structure (SMILES)	test	setting	remaining activity
COc1cc(Nc2cnc(C#N)c(O[C@H](C)CN(C)C)n2)ncc1-c1cnn(C)c1	inhibitor, radiometric	1 µM	78%
COc1cc(Cl)c(C(=O)N[C@@H](CN[C@H]2CC[C@@H](N)CC2)Cc2ccc(C#N)cc2)cc1-c1ccc(CN[C@H](C)c2ccc(C)cc2)o1	inhibitor	1 µM	89%
O=C(NCCCNc1nc(Nc2cccc(NC(=O)N3CCCC3)c2)ncc1C1CC1)C1CCC1	inhibitor, radiometric	1 µM	3%
O=c1c2ccccc2[nH]c(=S)n1CCN1CCC(=C(c2ccc(F)cc2)c2ccc(F)cc2)CC1	inhibitor	0.5 µM	101%
CC(C)(O)[C@H]1CC[C@H](Nc2ccc3ncc(-c4cccc(C(F)(F)F)c4)n3n2)CC1	inhibitor	1 µM	90.2%
Oc1cccc(-c2nc(N3CCOCC3)c3oc4ncccc4c3n2)c1	inhibitor	10 µM	85%
O=c1cc(-c2cccc3c2Sc2ccccc2S3)oc(N2CCOCC2)c1	inhibitor	0.5 µM	96.5%
CC(C)(C)c1nc(-c2cccc(NS(=O)(=O)c3c(F)cccc3F)c2F)c(-c2ccnc(N)n2)s1	inhibitor, radiometric	1 µM	97%
NS(=O)(=O)c1ccc(CNc2nc(Nc3cccc(NC(=O)N4CCCC4)c3)ncc2Br)cc1	inhibitor, radiometric	1 µM	35%
Cc1cnc(NC2CCOCC2)nc1-n1cnc(C(=O)NC(CN)c2cc(F)cc(Cl)c2)c1 (stereo not drawn)	inhibitor, radiometric	1 µM	64%
O=C1Nc2ccc(Cl)cc2C1=Cc1cc(Cl)c(O)c(Cl)c1		0.5 µM	94.7%
O=C(NCCCNc1nc(Nc2cccc(NC(=O)N3CCCC3)c2)ncc1I)c1cccs1	inhibitor, radiometric	1 µM	2%
Cn1c(=O)n(-c2ccc(C(C)(C)C#N)cc2)c2c3cc(-c4cnc5ccccc5c4)ccc3ncc21	inhibitor	10 µM	86%
Cc1nn(CC(F)(F)F)cc1Nc1ncc(Br)c(NCCc2cnc[nH]2)n1	inhibitor, radiometric	1 µM	55%
O=C(Nc1cnn(-c2csc(C(=O)NC3COC3)c2)c1)Nc1ccccc1Cl	inhibitor	5 µM	110%
